Tests used:
[1] = system: Mus musculus; test: Toxicity in female CDF1 mouse allografted with mouse P388 cells assessed as animal survival at 50 mg/kg, ip administered daily for 9 days as saline with Tween-80 solution starting 24 hrs after tumor inoculation; format: organism-based; parameters: dose 50 mg/kg, route intraperitoneal; conditions: in vivo
Summary of the method: (§1)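 P-388 leukemia ascitic fluid implanted ip. Compound dosed ip in saline with Tween-80 vehicle, once daily for nine doses from 24 h after tumor inoculation. Acute toxicity scored as toxicity-day survivors per group. Survival was followed up to 30 days, with 30-day survival counted as "cure". Follows NCI screening protocols.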

[2] = system: Mus musculus; test: Toxicity in female CDF1 mouse allografted with mouse P388 cells assessed as animal survival at 25 mg/kg, ip administered daily for 9 days as saline with Tween-80 solution starting 24 hrs after tumor inoculation; format: organism-based; parameters: dose 25 mg/kg, route intraperitoneal; conditions: in vivo; summary of the method: as §1
[3] = system: P388; test: Antitumor activity against mouse P388 cells allografted in female CDF1 mouse assessed as change in body weight at 50 mg/kg, ip administered daily for 9 days as saline with Tween-80 solution starting 24 hrs after tumor inoculation; format: functional; conditions: route intraperitoneal
Summary of the method: (§2)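 Ascitic fluid carrying P388 cells was inoculated ip. Compound was given ip in nine daily doses, starting 24 h after inoculation, in Klucel (hydroxypropylcellulose) suspension or in saline with Tween-80. Body-weight difference (treated minus control) was recorded on day 5. Survival was scored as %T/C of median survival time, and 30-day survival counted as cure.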

[4] = system: P388; test: Antitumor activity against mouse P388 cells allografted in male CDF1 mouse assessed as disease cures by measuring 30-days host survival at 50 mg/kg, ip administered daily for 9 days as saline with Tween-80 solution starting 24 hrs after tumor inoculation relative to control; format: functional; conditions: route intraperitoneal
Summary of the method: (§3)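 P388 ascitic cell inoculum given ip to CDF1 mice of the sex in each line. Nine daily ip doses in saline with Tween-80 as vehicle, starting 24 h after inoculation. Median survival time expressed as %T/C (>125 significant); "cure" defined as 30-day survival.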

[5] = system: Mus musculus; test: Toxicity in female CDF1 mouse allografted with mouse P388 cells assessed as animal survival at 100 mg/kg, ip administered daily for 9 days as saline with Tween-80 solution starting 24 hrs after tumor inoculation; format: organism-based; parameters: dose 100 mg/kg, route intraperitoneal; conditions: in vivo; summary of the method: as §1
[6] = system: P388; test: Antitumor activity against mouse P388 cells allografted in female CDF1 mouse assessed as change in body weight at 200 mg/kg, ip administered daily for 9 days as saline with Tween-80 solution starting 24 hrs after tumor inoculation; format: functional; conditions: route intraperitoneal; summary of the method: as §2
[7] = system: P388; test: Antitumor activity against mouse P388 cells allografted in female CDF1 mouse assessed as disease cures by measuring 30-days host survival at 100 mg/kg, ip administered daily for 9 days as saline with Tween-80 solution starting 24 hrs after tumor inoculation relative to control; format: functional; conditions: route intraperitoneal; summary of the method: as §3
[8] = system: P388; test: Antitumor activity against mouse P388 cells allografted in male CDF1 mouse assessed as change in body weight at 50 mg/kg, ip administered daily for 9 days as saline with Tween-80 solution starting 24 hrs after tumor inoculation; format: functional; conditions: route intraperitoneal; summary of the method: as §2
[9] = system: P388; test: Antitumor activity against mouse P388 cells allografted in female CDF1 mouse assessed as disease cures by measuring 30-days host survival at 400 mg/kg, ip administered daily for 9 days as saline with Tween-80 solution starting 24 hrs after tumor inoculation relative to control; format: functional; conditions: route intraperitoneal; summary of the method: as §3
[10] = system: P388; test: Antitumor activity against mouse P388 cells allografted in male CDF1 mouse assessed as change in body weight at 25 mg/kg, ip administered daily for 9 days as saline with Tween-80 solution starting 24 hrs after tumor inoculation; format: functional; conditions: route intraperitoneal; summary of the method: as §2
[11] = system: Mus musculus; test: Toxicity in female CDF1 mouse allografted with mouse P388 cells assessed as animal survival at 200 mg/kg, ip administered daily for 9 days as saline with Tween-80 solution starting 24 hrs after tumor inoculation; format: organism-based; parameters: dose 200 mg/kg, route intraperitoneal; conditions: in vivo; summary of the method: as §1
[12] = system: P388; test: Antitumor activity against mouse P388 cells allografted in female CDF1 mouse assessed as disease cures by measuring 30-days host survival at 50 mg/kg, ip administered daily for 9 days as saline with Tween-80 solution starting 24 hrs after tumor inoculation relative to control; format: functional; conditions: route intraperitoneal; summary of the method: as §3
[13] = system: P388; test: Antitumor activity against mouse P388 cells allografted in female CDF1 mouse assessed as disease cures by measuring 30-days host survival at 25 mg/kg, ip administered daily for 9 days as saline with Tween-80 solution starting 24 hrs after tumor inoculation relative to control; format: functional; conditions: route intraperitoneal; summary of the method: as §3
[14] = system: P388; test: Antitumor activity against mouse P388 cells allografted in female CDF1 mouse assessed as change in body weight at 100 mg/kg, ip administered daily for 9 days as saline with Tween-80 solution starting 24 hrs after tumor inoculation; format: functional; conditions: route intraperitoneal; summary of the method: as §2
[15] = system: P388; test: Antitumor activity against mouse P388 cells allografted in female CDF1 mouse assessed as change in body weight at 400 mg/kg, ip administered daily for 9 days as saline with Tween-80 solution starting 24 hrs after tumor inoculation; format: functional; conditions: route intraperitoneal; summary of the method: as §2
[16] = system: Mus musculus; test: Toxicity in male CDF1 mouse allografted with mouse P388 cells assessed as animal survival at 100 mg/kg, ip administered daily for 9 days as saline with Tween-80 solution starting 24 hrs after tumor inoculation; format: organism-based; parameters: dose 100 mg/kg, route intraperitoneal; conditions: in vivo; summary of the method: as §1
[17] = system: P388; test: Antitumor activity against mouse P388 cells allografted in male CDF1 mouse assessed as disease cures by measuring 30-days host survival at 100 mg/kg, ip administered daily for 9 days as saline with Tween-80 solution starting 24 hrs after tumor inoculation relative to control; format: functional; conditions: route intraperitoneal; summary of the method: as §3
[18] = system: P388; test: Antitumor activity against mouse P388 cells allografted in female CDF1 mouse assessed as disease cures by measuring 30-days host survival at 200 mg/kg, ip administered daily for 9 days as saline with Tween-80 solution starting 24 hrs after tumor inoculation relative to control; format: functional; conditions: route intraperitoneal; summary of the method: as §3
[19] = system: Mus musculus; test: Toxicity in male CDF1 mouse allografted with mouse P388 cells assessed as animal survival at 50 mg/kg, ip administered daily for 9 days as saline with Tween-80 solution starting 24 hrs after tumor inoculation; format: organism-based; parameters: dose 50 mg/kg, route intraperitoneal; conditions: in vivo; summary of the method: as §1
[20] = system: P388; test: Antitumor activity against mouse P388 cells allografted in male CDF1 mouse assessed as disease cures by measuring 30-days host survival at 25 mg/kg, ip administered daily for 9 days as saline with Tween-80 solution starting 24 hrs after tumor inoculation relative to control; format: functional; conditions: route intraperitoneal; summary of the method: as §3
[21] = system: P388; test: Antitumor activity against mouse P388 cells allografted in female CDF1 mouse assessed as change in body weight at 25 mg/kg, ip administered daily for 9 days as saline with Tween-80 solution starting 24 hrs after tumor inoculation; format: functional; conditions: route intraperitoneal; summary of the method: as §2
[22] = system: P388; test: Antitumor activity against mouse P388 cells allografted in male CDF1 mouse assessed as change in body weight at 100 mg/kg, ip administered daily for 9 days as saline with Tween-80 solution starting 24 hrs after tumor inoculation; format: functional; conditions: route intraperitoneal; summary of the method: as §2

Question: With `CCCCNC(=O)OCc1c(COC(=O)NCCCC)c(-c2ccc(Cl)c(Cl)c2)n2c1CCC2` as the compound, how does the Activity [1] read?
Answer: Non-toxic

Question: And the Activity [2]?
Answer: Non-toxic

Question: What about the Activity [3] of the same compound?
Answer: -1.9 g

Question: And the T/C [4]?
Answer: 137%

Question: And the Activity [5]?
Answer: Non-toxic

Question: What about the Activity [6] of the same compound?
Answer: -3.2 g

Question: And the T/C [7]?
Answer: 181%

Question: What about the Activity [8] of the same compound?
Answer: -1.1 g

Question: What about the T/C [9] of the same compound?
Answer: 84%

Question: And the Activity [10]?
Answer: -1.9 g

Question: What about the Activity [11] of the same compound?
Answer: Non-toxic

Question: And the T/C [12]?
Answer: 171%

Question: What about the T/C [13] of the same compound?
Answer: 159%

Question: What about the Activity [14] of the same compound?
Answer: -2 g

Question: What about the Activity [15] of the same compound?
Answer: -3.6 g

Question: And the Activity [16]?
Answer: Non-toxic

Question: And the T/C [17]?
Answer: 160%

Question: What about the T/C [18] of the same compound?
Answer: 163%

Question: What about the Activity [19] of the same compound?
Answer: Non-toxic

Question: And the T/C [20]?
Answer: 138%

Question: And the Activity [21]?
Answer: -1.2 g

Question: What about the Activity [22] of the same compound?
Answer: -0.4 g

Source: ChEMBL document CHEMBL3244396, “Synthesis and antileukemic activity of 5-substituted 2,3-dihydro-6,7-bis(hydroxymethyl)-1H-pyrrolizine diesters” (J Med Chem, 1977)
